Calls of active or inactive are those of the source. The rule behind the calls is not given here.
Tests used:
D(4) dopamine receptor = target: T1, D(4) dopamine receptor (Homo sapiens, UniProt P21917); assay: in vitro binding affinity was determined on human Dopamine receptor D4 expressed in chinese hamster ovary(CHO) K-1 cells using [3H]spiperone as radioligand.; format: cell-based, CHO-K1
T1 sequence (P21917 whole entry): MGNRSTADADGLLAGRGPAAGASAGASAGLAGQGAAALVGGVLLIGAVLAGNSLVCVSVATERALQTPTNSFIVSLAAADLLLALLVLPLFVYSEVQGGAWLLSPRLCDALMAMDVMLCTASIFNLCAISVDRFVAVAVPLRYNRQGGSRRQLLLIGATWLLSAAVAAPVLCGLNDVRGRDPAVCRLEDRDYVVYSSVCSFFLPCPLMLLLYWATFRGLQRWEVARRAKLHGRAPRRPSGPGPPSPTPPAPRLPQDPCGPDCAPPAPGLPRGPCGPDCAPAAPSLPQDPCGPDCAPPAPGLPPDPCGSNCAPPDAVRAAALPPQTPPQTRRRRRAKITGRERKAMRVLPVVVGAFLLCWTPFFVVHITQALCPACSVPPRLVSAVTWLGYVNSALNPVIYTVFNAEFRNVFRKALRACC
In short: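 Displacement of [³H]spiperone from human D4.2 receptors expressed in CHO K-1 cells; Ki values are means of three separate experiments, which varied by no more than 25%.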

[1] = Inhibitory concentration of lipid peroxidation (LPO).; format: functional
D(3) dopamine receptor [2] = target: D(3) dopamine receptor (Homo sapiens, UniProt P35462); assay: in vitro binding affinity was determined on human Dopamine receptor D3 expressed in chinese hamster ovary(CHO) K-1 cells using [3H]spiperone as radioligand.; format: cell-based, CHO-K1
D(2) dopamine receptor [3] = target: T2, D(2) dopamine receptor (Rattus norvegicus, UniProt P61169); assay: Effective concentration was determined as thymidine uptake in CHO-L6 cells transfected with the rat Dopamine receptor D2L by mitogenesis assay (intrinsic activity); format: functional, cell-based
In short: (§1)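 Mitogenesis assay for agonism: [³H]thymidine uptake measured in CHO-L6 cells transfected with rat D2L receptor. Intrinsic activity expressed relative to quinpirole, taken as full agonist (IA 100%). Means of three determinations.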

[4] = target: D(2) dopamine receptor (Rattus norvegicus) (UniProt P61169); assay: compound was tested for intrinsic activity for thymidine uptake in CHO-L6 cells transfected with rat Dopamine receptor D2L; format: functional, cell-based; in short: as §1
[5] = target: D(3) dopamine receptor (Rattus norvegicus) (UniProt P19020); details: CHO-L6
D(2) dopamine receptor [6] = target: T3, D(2) dopamine receptor (Homo sapiens, UniProt P14416); assay: in vitro binding affinity was determined on human Dopamine receptor D2L expressed in chinese hamster ovary(CHO) K-1 cells using [3H]NPA as radioligand.; format: cell-based, CHO-K1
In short: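 Displacement of agonist radioligand [³H]NPA from human D2L receptors expressed in CHO K-1 cells. Ki is the mean of three separate experiments, with results varying by no more than 25%.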

D(3) dopamine receptor [7] = target: T4, D(3) dopamine receptor (Rattus norvegicus, UniProt P19020); assay: Effective concentration was determined as thymidine uptake in CHO-L6 cells transfected with the rat Dopamine receptor D3 by mitogenesis assay (intrinsic activity)
[8] = target: D(2) dopamine receptor (Rattus norvegicus) (UniProt P61169); assay: Inhibition of quinpirole (30 nM)-stimulated [3H]thymidine uptake in CHO-L6 cells transfected with the rat Dopamine receptor D2L; NA is not active; format: functional, cell-based
D(3) dopamine receptor [9] = target: T4, D(3) dopamine receptor; assay: Effective concentration was determined as thymidine uptake in CHO-L6 cells transfected with the rat Dopamine receptor D3 by mitogenesis assay; format: functional, cell-based
[10] = Log d of compound was determined; format: physicochemical; details: octanol/water
[11] = target: D(3) dopamine receptor (Rattus norvegicus) (UniProt P19020); details: CHO-L6; remark: listed apart in the source
[12] = target: D(2) dopamine receptor (Rattus norvegicus) (UniProt P61169); assay: Inhibition of quinpirole (30 nM)-stimulated [3H]thymidine uptake in CHO-L6 cells transfected with the rat Dopamine receptor D2L;compound is active showing test concentration ranging from 0.1 nM - 1 uM; format: functional, cell-based
D(2) dopamine receptor [13] = target: T3, D(2) dopamine receptor; assay: in vitro binding affinity was determined on human Dopamine receptor D2L expressed in chinese hamster ovary(CHO) K-1 cells using [3H]spiperone as radioligand.; format: cell-based, CHO-K1
In short: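 Antagonist binding: displacement of [³H]spiperone from human DA D2L, D3 or D4.2 receptors expressed in CHO K-1 cells; Ki as mean of three separate experiments, varying by no more than 25%; high- and low-affinity Ki reported separately where applicable.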

D(2) dopamine receptor [14] = target: T3, D(2) dopamine receptor; assay: in vitro binding affinity was determined on human Dopamine receptor D2L expressed in chinese hamster ovary(CHO) K-1 cells using [3H]-0437 as radioligand.; format: cell-based, CHO-K1
In short: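 Human DA D2L receptor expressed in CHO K-1 cells; agonist radioligand displacement ([³H]N-0437 or [³H]NPA); Ki as mean of three separate experiments, varying by no more than 25%.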

D(2) dopamine receptor [15] = target: T2, D(2) dopamine receptor; assay: Effective concentration was determined as thymidine uptake in CHO-L6 cells transfected with the rat Dopamine receptor D2L by mitogenesis assay; format: functional, cell-based
In short: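 Agonism read as [³H]thymidine uptake (mitogenesis) in CHO-L6 cells transfected with rat DA D2L receptor; intrinsic activity expressed relative to quinpirole (full agonist, IA 100%); test concentrations 0.1 nM to 1 µM; means of three determinations ± SEM.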

[16] = target: D(2) dopamine receptor (Rattus norvegicus) (UniProt P61169); assay: Inhibition of quinpirole (30 nM)-stimulated [3H]thymidine uptake in CHO-L6 cells transfected with the rat Dopamine receptor D2L; compound is active showing test concentration ranging from 0.1 nM - 1 uM; format: functional, cell-based

T2 sequence (P61169 whole entry): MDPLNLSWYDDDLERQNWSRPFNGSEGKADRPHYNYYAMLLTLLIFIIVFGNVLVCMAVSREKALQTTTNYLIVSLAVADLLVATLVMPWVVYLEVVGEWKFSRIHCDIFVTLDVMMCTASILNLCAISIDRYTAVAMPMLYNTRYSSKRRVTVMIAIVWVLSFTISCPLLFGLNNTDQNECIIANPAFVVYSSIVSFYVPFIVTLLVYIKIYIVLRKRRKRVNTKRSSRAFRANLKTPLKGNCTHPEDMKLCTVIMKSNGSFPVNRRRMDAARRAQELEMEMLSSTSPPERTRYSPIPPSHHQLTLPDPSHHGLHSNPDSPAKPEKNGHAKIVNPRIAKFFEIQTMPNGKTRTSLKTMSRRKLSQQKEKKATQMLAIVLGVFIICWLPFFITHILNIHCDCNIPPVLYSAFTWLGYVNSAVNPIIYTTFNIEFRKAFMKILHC
Sequence of D(2) dopamine receptor (Rattus norvegicus) (P61169 whole entry): as above
T3 sequence (P14416 whole entry): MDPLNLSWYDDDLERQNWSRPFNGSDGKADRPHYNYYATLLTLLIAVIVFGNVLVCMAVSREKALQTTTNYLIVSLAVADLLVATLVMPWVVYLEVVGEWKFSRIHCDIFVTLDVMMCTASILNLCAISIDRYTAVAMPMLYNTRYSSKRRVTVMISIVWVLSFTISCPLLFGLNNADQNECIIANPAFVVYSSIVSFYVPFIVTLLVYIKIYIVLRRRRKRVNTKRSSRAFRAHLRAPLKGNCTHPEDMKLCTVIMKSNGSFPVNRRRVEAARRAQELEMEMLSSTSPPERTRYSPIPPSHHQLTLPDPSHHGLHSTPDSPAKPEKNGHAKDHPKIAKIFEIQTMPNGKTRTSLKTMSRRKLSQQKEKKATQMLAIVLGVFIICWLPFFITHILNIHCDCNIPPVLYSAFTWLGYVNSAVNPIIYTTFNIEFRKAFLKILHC
Sequence of D(3) dopamine receptor (Homo sapiens, UniProt P35462) (P35462 whole entry): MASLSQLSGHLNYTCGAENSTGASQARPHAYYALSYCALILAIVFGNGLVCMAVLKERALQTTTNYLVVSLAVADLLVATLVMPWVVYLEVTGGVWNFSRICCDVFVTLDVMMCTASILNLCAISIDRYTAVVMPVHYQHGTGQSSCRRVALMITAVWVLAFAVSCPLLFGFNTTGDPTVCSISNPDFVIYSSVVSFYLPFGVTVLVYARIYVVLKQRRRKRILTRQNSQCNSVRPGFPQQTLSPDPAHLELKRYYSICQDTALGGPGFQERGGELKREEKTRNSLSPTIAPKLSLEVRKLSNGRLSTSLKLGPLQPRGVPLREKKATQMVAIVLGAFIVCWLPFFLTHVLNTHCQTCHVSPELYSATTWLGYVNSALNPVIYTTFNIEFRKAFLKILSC
Sequence of D(3) dopamine receptor (Rattus norvegicus) (P19020 whole entry): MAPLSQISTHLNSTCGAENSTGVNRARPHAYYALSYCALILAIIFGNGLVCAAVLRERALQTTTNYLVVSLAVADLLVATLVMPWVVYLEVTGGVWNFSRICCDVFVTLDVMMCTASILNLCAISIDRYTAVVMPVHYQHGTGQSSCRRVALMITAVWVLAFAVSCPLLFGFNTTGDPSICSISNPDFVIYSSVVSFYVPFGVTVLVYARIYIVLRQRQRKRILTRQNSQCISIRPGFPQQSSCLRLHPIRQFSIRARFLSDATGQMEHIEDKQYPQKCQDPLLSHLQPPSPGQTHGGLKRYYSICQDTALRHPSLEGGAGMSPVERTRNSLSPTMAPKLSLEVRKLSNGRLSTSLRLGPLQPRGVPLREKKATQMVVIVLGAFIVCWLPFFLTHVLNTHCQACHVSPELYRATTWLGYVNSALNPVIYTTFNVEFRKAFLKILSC
T4 sequence (P19020 whole entry): as above

SMILES	IC50 [1]	Ki (D(3) dopamine receptor [2])	Ki (D(2) dopamine receptor [13])	Ki (D(2) dopamine receptor [14])	EC50 (D(2) dopamine receptor [15])	Inhibitory activity [16]	IC50 (D(4) dopamine receptor)	EC50 (D(2) dopamine receptor [3])	Intrinsic activity [4]	Inhibitory activity [5]	Ki (D(2) dopamine receptor [6])	EC50 (D(3) dopamine receptor [7])	NA [8]	EC50 (D(3) dopamine receptor [9])	logD [10]	Inhibitory activity [11]	Inhibitory activity [12]	Ki (D(4) dopamine receptor)
CCCN(CCC)C1Cc2ccc3nc(N)sc3c2C1 (centres undefined)	30000 nM	11 nM					> 10000 nM	18.7 nM	71%	Active	500 nM	> 1000 nM	inactive					
CCCN[C@H]1CCc2nc(N)sc2C1 [PRAMIPEXOLE]									90%					0.21 nM				
CCCN(CCC)C1Cc2cc3nc(N)sc3cc2C1 (centres undefined)	60000 nM	1.4 nM						5.7 nM	28%		27 nM	> 1000 nM			1.66	Active	Active	272 nM

Further lines, with some results ahead:

IC50 [1]	Ki (D(3) dopamine receptor [2])	Ki (D(2) dopamine receptor [13])	Ki (D(2) dopamine receptor [14])	EC50 (D(2) dopamine receptor [15])	Inhibitory activity [16]	SMILES	IC50 (D(4) dopamine receptor)	EC50 (D(2) dopamine receptor [3])	Intrinsic activity [4]	Inhibitory activity [5]	Ki (D(2) dopamine receptor [6])	EC50 (D(3) dopamine receptor [7])	NA [8]	EC50 (D(3) dopamine receptor [9])	logD [10]	Inhibitory activity [11]	Inhibitory activity [12]	Ki (D(4) dopamine receptor)
5000 nM	1400 nM	3510 nM	536 nM			CCCN(CCC)C1COc2c(ccc3sc(N)nc23)C1 (centres undefined)												
50000 nM	510 nM	5920 nM	47 nM	148 nM	Active	CCCN(CCC)C1COc2ccc3nc(N)sc3c2C1 (centres undefined)			7%					> 1000 nM		Active		
> 100000 nM	> 10000 nM					CCCNC1Cc2cc3nc(N)sc3cc2C1 (centres undefined)					1350 nM				0.19			> 3330 nM
